Published values collected from several papers.
Target: Carbonic anhydrase 2 (CA2, Homo sapiens, UniProt P00918)
Effect on: enzyme activity
Action: inhibitor

The IC50 of `Cc1ccc([C@H]2[C@H](C(=O)c3cccs3)[C@@H](c3cccs3)[C@@H]3c4ccccc4/C(=N/NC(N)=S)[C@@H]32)cc1` (racemic) is reported as 0.562 µM (absorbance).
With `CC(C)c1cc2c(c(O)c1O)[C@@]1(C(=O)O)CCCC(C)(C)[C@@H]1CC2` the IC50 was 0.00377 µM.
`NC(=S)N/N=C1/c2ccccc2[C@@H]2[C@H]1[C@@H](c1ccccc1)[C@H](C(=O)c1ccccc1)[C@H]2c1ccccc1` (racemic) gave an IC50 of 1.33 µM (absorbance).
The Ki of `Cc1cc(=O)oc2cc(OCCCC[Se]C#N)ccc12` is reported as > 100 µM (stopped-flow).
For `O=C(Nc1ccc2c(c1)C=CCP(=O)(O)O2)c1ccc(Cl)cc1`, the Ki was > 10 µM (stopped-flow).
`CC(C)c1cc2c(c(O)c1O)[C@@]13CCCC(C)(C)[C@@H]1[C@@H](O)[C@@H]2OC3=O` has a Ki of 0.00357 µM.
The Ki of `O=C(Nc1ccc2c(c1)C=CCP(=O)(O)O2)c1ccc2ccccc2c1` is reported as > 10 µM (stopped-flow).
The IC50 of `CC(C)c1cc2c(c(O)c1O)[C@@]13CCCC(C)(C)[C@@H]1[C@H](OC3=O)[C@H]2O` is reported as 0.00418 µM.
The IC50 of `NC(=S)N/N=C1/c2ccccc2[C@@H]2[C@H]1[C@@H](c1ccc(C(F)(F)F)cc1)[C@H](C(=O)c1ccc(C(F)(F)F)cc1)[C@H]2c1ccc(C(F)(F)F)cc1` (racemic) is reported as 0.551 µM (absorbance).
The Ki of `O=C(Nc1ccc2c(c1)C=CCP(=O)(O)O2)c1cccs1` is reported as > 10 µM (stopped-flow).
`NC(=S)N/N=C1/c2ccccc2[C@@H]2[C@H]1[C@@H](c1cccs1)[C@H](C(=O)c1cccs1)[C@H]2c1cccs1` (racemic) gave an IC50 of 0.51 µM (absorbance).
The Ki of `O=C(Nc1ccc2c(c1)C=CCP(=O)(O)O2)c1ccc(F)cc1` is reported as > 10 µM (stopped-flow).
With `N#C[Se]CCCCOc1ccc2c(-c3ccccc3)cc(=O)oc2c1` the Ki was > 100 µM (stopped-flow).
`CC(C)c1cc2c(c(O)c1O)[C@@]13CCCC(C)(C)[C@@H]1C[C@@H]2OC3=O` gave a Ki of 0.0088 µM.
The Ki of `Cc1ccc(NC(=O)Nc2ccc3c(c2)C=CCP(=O)(O)O3)cc1` is reported as > 10 µM (stopped-flow).
